{"source": "ChEMBL document CHEMBL5331111", "about": "“Synthetic Biology Facilitates Semisynthetic Development of Type V Glycopeptide Antibiotics Targeting Vancomycin-Resistant Enterococcus” (J Med Chem, 2023)", "key": {"[1]": {"test_system": "Mycolicibacterium smegmatis", "experiment": "Antimycobacterial activity against Mycobacterium smegmatis MC2 155 assessed as inhibition of bacterial growth measured after 2 days by resazurin dye based analysis", "format": "functional", "settings": "MC2 155, 48 h, time 2 day", "in_short": "(§1)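 Strains grown in 7H9 broth with 0.2% glycerol, 10% OADC and 0.05% Tween-80. Inoculum was about 5 × 10^5 CFU/mL, checked by plating on 7H10/OADC agar to be 3–8 × 10^5. Read at 2 days for M. smegmatis and 7 days for M. tuberculosis H37Ra, M. bovis and M. avium. Resazurin 30 μg/mL was then added for one further day. Values are averages of at least two experiments.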"}, "[2]": {"test_system": "Enterococcus faecium", "experiment": "Antibacterial activity against vancomycin-resistant Enterococcus faecium ATCC 700221 assessed as inhibition of bacterial growth by Mueller-Hinton broth based assay", "format": "functional"}, "[3]": {"test_system": "Enterococcus faecalis", "experiment": "Antibacterial activity against vancomycin-resistant Enterococcus faecalis ATCC 51299 assessed as inhibition of bacterial growth by Mueller-Hinton broth based assay", "format": "functional"}, "[4]": {"test_system": "Bacillus subtilis", "experiment": "Antibacterial activity against Bacillus subtilis 168 assessed as reduction in bacterial growth by Mueller-Hinton broth based assay", "format": "functional", "in_short": "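Broth MIC by standard procedure in Mueller-Hinton broth, for both B. subtilis 168 and S. aureus ATCC 33591.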"}, "[5]": {"test_system": "Enterococcus gallinarum", "experiment": "Antibacterial activity against vancomycin-resistant Enterococcus gallinarum ATCC 49573 assessed as inhibition of bacterial growth by Mueller-Hinton broth based assay", "format": "functional"}, "[6]": {"test_system": "Enterococcus faecium", "experiment": "Antibacterial activity against Enterococcus faecium WCC 0491 assessed as inhibition of bacterial growth by Mueller-Hinton broth based assay", "format": "functional"}, "[7]": {"test_system": "Enterococcus faecium", "experiment": "Antibacterial activity against Enterococcus faecium WCC 0492 assessed as inhibition of bacterial growth by Mueller-Hinton broth based assay", "format": "functional"}, "[8]": {"test_system": "Enterococcus faecium", "experiment": "Antibacterial activity against Enterococcus faecium WCC 0495 assessed as inhibition of bacterial growth by Mueller-Hinton broth based assay", "format": "functional"}, "[9]": {"test_system": "Enterococcus faecium", "experiment": "Antibacterial activity against Enterococcus faecium WCC 0496 assessed as inhibition of bacterial growth by Mueller-Hinton broth based assay", "format": "functional"}, "[10]": {"test_system": "Enterococcus faecium", "experiment": "Antibacterial activity against Enterococcus faecium WCC 0498 assessed as inhibition of bacterial growth by Mueller-Hinton broth based assay", "format": "functional"}, "[11]": {"test_system": "Enterococcus faecium", "experiment": "Antibacterial activity against Enterococcus faecium WCC 0499 assessed as inhibition of bacterial growth by Mueller-Hinton broth based assay", "format": "functional"}, "[12]": {"test_system": "Enterococcus faecium", "experiment": "Antibacterial activity against Enterococcus faecium WCC 0502 assessed as inhibition of bacterial growth by Mueller-Hinton broth based assay", "format": "functional"}, "[13]": {"test_system": "Enterococcus faecium", "experiment": "Antibacterial activity against Enterococcus faecium WCC 0506 assessed as inhibition of bacterial growth by Mueller-Hinton broth based assay", "format": "functional"}, "[14]": {"test_system": "Enterococcus faecium", "experiment": "Antibacterial activity against Enterococcus faecium WCC 0516 assessed as inhibition of bacterial growth by Mueller-Hinton broth based assay", "format": "functional"}, "[15]": {"test_system": "Enterococcus faecium", "experiment": "Antibacterial activity against Enterococcus faecium WCC 0528 assessed as inhibition of bacterial growth by Mueller-Hinton broth based assay", "format": "functional"}, "[16]": {"test_system": "Enterococcus faecium", "experiment": "Antibacterial activity against Enterococcus faecium WCC 0533 assessed as inhibition of bacterial growth by Mueller-Hinton broth based assay", "format": "functional"}, "[17]": {"test_system": "Enterococcus faecium", "experiment": "Antibacterial activity against Enterococcus faecium WCC 0534 assessed as inhibition of bacterial growth by Mueller-Hinton broth based assay", "format": "functional"}, "[18]": {"test_system": "Enterococcus faecium", "experiment": "Antibacterial activity against Enterococcus faecium WCC 0537 assessed as inhibition of bacterial growth by Mueller-Hinton broth based assay", "format": "functional"}, "[19]": {"test_system": "Enterococcus faecium", "experiment": "Antibacterial activity against Enterococcus faecium WCC 0586 assessed as inhibition of bacterial growth by Mueller-Hinton broth based assay", "format": "functional"}, "[20]": {"test_system": "Enterococcus faecium", "experiment": "Antibacterial activity against vancomycin-resistant Enterococcus faecium WCC 0541 assessed as inhibition of bacterial growth by Mueller-Hinton broth based assay", "format": "functional"}, "[21]": {"test_system": "Enterococcus faecium", "experiment": "Antibacterial activity against Enterococcus faecium WCC 0545 assessed as inhibition of bacterial growth by Mueller-Hinton broth based assay", "format": "functional"}, "[22]": {"test_system": "Enterococcus faecium", "experiment": "Antibacterial activity against Enterococcus faecium WCC 0553 assessed as inhibition of bacterial growth by Mueller-Hinton broth based assay", "format": "functional"}, "[23]": {"test_system": "Enterococcus faecium", "experiment": "Antibacterial activity against Enterococcus faecium WCC 0558 assessed as inhibition of bacterial growth by Mueller-Hinton broth based assay", "format": "functional"}, "[24]": {"test_system": "Enterococcus faecium", "experiment": "Antibacterial activity against Enterococcus faecium WCC 0587 assessed as inhibition of bacterial growth by Mueller-Hinton broth based assay", "format": "functional"}, "[25]": {"test_system": "Mycolicibacterium fortuitum", "experiment": "Antimycobacterial activity against Mycobacterium fortuitum ATCC 6891 assessed as inhibition of bacterial growth measured after 2 days by resazurin dye based analysis", "format": "functional", "settings": "ATCC 6891, 48 h, time 2 day", "in_short": "(§2)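 Cultured in 7H9 with 0.2% glycerol, 10% OADC and 0.05% Tween-80. Inoculum diluted to ~5 × 10^5 CFU/mL and confirmed at 3–8 × 10^5 by plating on 7H10 agar. Growth read at 2 days, then 30 μg/mL resazurin added for one more day. Values averaged from at least two experiments.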"}, "[26]": {"test_system": "Mycobacteroides abscessus", "experiment": "Antimycobacterial activity against Mycobacterium abscessus ATCC 19977 assessed as inhibition of bacterial growth measured after 2 days by resazurin dye based analysis", "format": "functional", "settings": "ATCC 19977, 48 h, time 2 day", "in_short": "as §2"}, "[27]": {"test_system": "Mycobacterium tuberculosis", "experiment": "Antimycobacterial activity against Mycobacterium tuberculosis H37Ra assessed as inhibition of bacterial growth measured after 7 days by resazurin dye based analysis", "format": "functional", "settings": "168 h, time 7 day", "in_short": "as §1"}, "[28]": {"experiment": "Antimycobacterial activity against Mycobacterium avium subsp. avium ATCC 25291 assessed as inhibition of bacterial growth measured after 7 days by resazurin dye based analysis", "format": "functional", "settings": "ATCC 25291, 168 h, time 7 day", "in_short": "as §1"}, "[29]": {"experiment": "Cytotoxicity against HEK293 cells assessed as inhibition of cell growth incubated for 48 hrs by Cell-Titer Glo reagent based analysis", "format": "toxicity", "settings": "human", "in_short": "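HEK293 cells seeded at 7500 cells/well in DMEM with 10% FBS, 2 mM glutamine and pen/strep, and left 18 h at 37 °C under 5% CO2. Compound then added at 1% final DMSO and incubated 48 h. Viability read by CellTiter-Glo luminescence and normalized to DMSO-only wells. Curves fitted by 4PL constrained to 0–1.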"}, "[30]": {"experiment": "Hemolytic activity in human RBC incubated for 1 hr by absorbance based analysis", "format": "toxicity, cell-based, Erythrocyte", "settings": "red blood cells (erythrocytes)", "in_short": "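Human K2-EDTA blood RBCs washed twice in 150 mM NaCl, resuspended in PBS pH 7.4, then diluted 1:50. Incubated with compound at 1% final DMSO for 1 h at 37 °C and pelleted at 500g for 5 min. Supernatant absorbance read at 540 nm. Controls were DMSO-only and a Triton X-100 dilution series (20% to 0.02%).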"}, "[31]": {"test_system": "Enterococcus faecium", "experiment": "Antibacterial activity against Vancomycin-resistant Enterococcus faecium ATCC 700221 infected in cyclophosphamide induced neutropenic thigh infection CD-1 mouse model assessed as reduction in weight loss at 100 mg/kg, ip qid measured after 24 hrs post-infection", "format": "functional, organism-based", "in_short": "(§3)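 Female CD-1 mice, 6–10 weeks old, made neutropenic with i.p. cyclophosphamide (150 mg/kg day 4, 100 mg/kg day 1). About 1 × 10^6 CFU of E. faecium ATCC 700221, grown in BHI with vancomycin, were injected into each thigh. Dosing was i.p. at 1, 3, 5 and 20 h post-infection, in PEG400/DMSO/H₂O (45/5/50) vehicle, with vehicle controls. Mice were euthanized at 24 h.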"}, "[32]": {"test_system": "Enterococcus faecium", "experiment": "Antibacterial activity against Vancomycin-resistant Enterococcus faecium ATCC 700221 infected in cyclophosphamide induced neutropenic thigh infection CD-1 mouse model assessed as increase in survival rate at 100 mg/kg, ip qid measured after 24 hrs post-infection", "format": "functional, organism-based", "in_short": "as §3"}, "[33]": {"test_system": "Enterococcus faecium", "experiment": "Antibacterial activity against Vancomycin-resistant Enterococcus faecium ATCC 700221 infected in cyclophosphamide induced neutropenic thigh infection CD-1 mouse model assessed as reduction in blood bacterial load at 100 mg/kg, ip qid measured after 24 hrs post-infection", "format": "functional", "in_short": "as §3"}, "[34]": {"experiment": "Toxicity in cyclophosphamide induced neutropenic thigh infection CD-1 mouse model infected with Vancomycin-resistant Enterococcus faecium ATCC 700221 assessed as change in thigh weight at 100 mg/kg, ip qid measured after 24 hrs post-infection", "format": "organism-based", "settings": "in vivo", "in_short": "as §3"}, "[35]": {"experiment": "Toxicity in cyclophosphamide induced neutropenic thigh infection CD-1 mouse model infected with Vancomycin-resistant Enterococcus faecium ATCC 700221 assessed as change in spleen weight at 100 mg/kg, ip qid measured after 24 hrs post-infection", "format": "organism-based", "settings": "in vivo", "in_short": "as §3"}}, "note": "Calls of active or inactive are those of the source. No cut-off for these calls is given here.", "data": [{"smiles": "CN(C)CCCNC(=O)[C@@H]1NC(=O)[C@@H]2Cc3ccc(cc3)Oc3cc4cc(c3O)-c3ccc5c(c[nH]c5c3)C[C@@H](NC(=O)C(NC(=O)CCCCCN)c3ccc(O)cc3)C(=O)N[C@H](c3ccc(O)cc3)C(=O)N[C@H]4C(=O)N[C@@H](C(=O)N2C)c2ccc(cc2)Oc2cc1ccc2O", "note": "(stereo not given in full)", "values": [{"measurement": "MIC", "setting": "[1]", "value": 0.5, "unit": "µg/mL"}, {"measurement": "MIC", "setting": "[2]", "value": 0.5, "unit": "µg/mL"}, {"measurement": "MIC", "setting": "[3]", "value": 1, "unit": "µg/mL"}, {"measurement": "MIC", "setting": "[4]", "value": 1, "unit": "µg/mL"}, {"measurement": "MIC", "setting": "[5]", "value": 2, "unit": "µg/mL"}, {"measurement": "MIC", "setting": "[6]", "value": 1, "unit": "µg/mL"}, {"measurement": "MIC", "setting": "[7]", "value": 2, "unit": "µg/mL"}, {"measurement": "MIC", "setting": "[8]", "value": 1, "unit": "µg/mL"}, {"measurement": "MIC", "setting": "[9]", "value": 1, "unit": "µg/mL"}, {"measurement": "MIC", "setting": "[10]", "value": 2, "unit": "µg/mL"}, {"measurement": "MIC", "setting": "[11]", "value": 1, "unit": "µg/mL"}, {"measurement": "MIC", "setting": "[12]", "value": 1, "unit": "µg/mL"}, {"measurement": "MIC", "setting": "[13]", "value": 1, "unit": "µg/mL"}, {"measurement": "MIC", "setting": "[14]", "value": 0.5, "unit": "µg/mL"}, {"measurement": "MIC", "setting": "[15]", "value": 1, "unit": "µg/mL"}, {"measurement": "MIC", "setting": "[16]", "value": 0.5, "unit": "µg/mL"}, {"measurement": "MIC", "setting": "[17]", "value": 0.5, "unit": "µg/mL"}, {"measurement": "MIC", "setting": "[18]", "value": 2, "unit": "µg/mL"}, {"measurement": "MIC", "setting": "[19]", "value": 1, "unit": "µg/mL"}, {"measurement": "MIC", "setting": "[20]", "value": 1, "unit": "µg/mL"}, {"measurement": "MIC", "setting": "[21]", "value": 2, "unit": "µg/mL"}, {"measurement": "MIC", "setting": "[22]", "value": 1, "unit": "µg/mL"}, {"measurement": "MIC", "setting": "[23]", "value": 1, "unit": "µg/mL"}, {"measurement": "MIC", "setting": "[24]", "value": 1, "unit": "µg/mL"}, {"measurement": "MIC", "setting": "[25]", "value": 2, "unit": "µg/mL"}, {"measurement": "MIC", "setting": "[26]", "value": 2, "unit": "µg/mL"}, {"measurement": "MIC", "setting": "[27]", "value": 32, "unit": "µg/mL"}, {"measurement": "MIC", "setting": "[28]", "value": "> 128", "unit": "µg/mL"}, {"measurement": "IC50 at 48 h", "setting": "[29]", "value": "> 256", "unit": "µg/mL"}, {"measurement": "IC50 at 1 h", "setting": "[30]", "value": "> 256", "unit": "µg/mL"}, {"measurement": "Activity", "setting": "[31]", "value": "Active"}, {"measurement": "Activity", "setting": "[32]", "value": "Active"}, {"measurement": "log(activity)", "setting": "[33]", "value": 3, "unit": "CFU/g"}, {"measurement": "Activity", "setting": "[34]", "value": "Non-Toxic"}, {"measurement": "Activity", "setting": "[35]", "value": "Non-Toxic"}]}]}
